The target in series [1] is Gamma-secretase. The series is described as follows: Inhibition of human gamma secretase in HEK293 cells assessed as reduction of amyloid beta level by ELISA. In kind it is cell-based. (In general: ELISA stands for enzyme-linked immunosorbent assay.)
The nature of series [2]: Clearance in human microsomes assessed per mg of protein. It counts as ADME, Microsome. In outline:
(§1)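 Intrinsic clearance in human and mouse liver microsomes, expressed as µl/min/mg protein.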

Series [3] is described as follows: Clearance in mouse microsomes assessed per mg of protein. In kind it is ADME, Liver, Microsome. In outline:
as §1

Series [4] is described as follows: Ratio of drug level in brain to plasma in PS2APP transgenic mouse at 20 mg/kg, po after 2 hrs. It counts as ADME, organism-based. The arrangement: dose 20 mg/kg, route oral. The note with it: read-out: BPR. In a few lines:
(§2)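 Single 20 mg/kg oral dose in mice; plasma and brain concentrations taken at 2 h, brain/plasma ratio calculated; N = 3.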

The test system of series [5] is Mus musculus. The series is described as follows: Inhibition of human gamma secretase expressed in PS2APP transgenic mouse at 20 mg/kg, po after 3 days. In kind it is functional, organism-based. Details: dose 20 mg/kg. In a few lines: (§3)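 PS2APP transgenic mice (human APP driven by neuron-specific Thy1 promoter) dosed 3 × 20 mg/kg po or ip; γ-secretase inhibition read as accumulation of CTFβ in total brain by Western blot, chemiluminescent band quantified and normalized to an endogenous control protein; reference inhibitor LY411575.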

Series [6] relates to Mus musculus. As to the kind of experiment: Inhibition of human gamma secretase expressed in PS2APP transgenic mouse at 20 mg/kg, ip after 3 days. The arrangement: dose 20 mg/kg. It counts as functional, organism-based. In a few lines:
as §3

Series [7] in a line: Drug level in PS2APP transgenic mouse brain at 20 mg/kg, po after 2 hrs. In kind it is ADME, organism-based. The arrangement: dose 20 mg/kg, route oral. The settings on record: read-out: Drug uptake. In outline:
as §2

In series [8] the test system is MDR1. The series is described as follows: Permeability from apical to basolateral side of pig LLC-PK1 cell transfected with human MDR1. In kind it is ADME, cell-based, Sus scrofa. The note with it: read-out: permeability. In a few lines: (§4)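 Bidirectional transport across LLC-PK1 monolayers exogenously expressing human MDR1 (P-gp), compound at 1 μM; apical-to-basolateral and reverse permeabilities measured, export ratio derived; run with and without elacridar (5 μM) as transport inhibitor. Passive permeability estimated from experiments with active transport inhibited.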

Series [9] concerns LLC-PK1. As to the kind of experiment: Ratio of permeability from basolateral to apical over apical to basolateral side of the pig LLC-PK1 cell transfected with human MDR1 at 1 uM. In kind it is ADME, cell-based, Sus scrofa. The note with it: llc-pk1, 1 µM. In outline:
as §4

Series [10] relates to LLC-PK1. As to the kind of experiment: Ratio of permeability from basolateral to apical over apical to basolateral side of the pig LLC-PK1 cell transfected with human MDR1 at 1 uM in presence of elacridar. The settings on record: llc-pk1, 1 µM. In kind it is ADME, cell-based, Sus scrofa. In outline:
as §4

Series [11] in a line: Solubility of the compound. It counts as physicochemical.
A short description of series [12]: Distribution coefficient, log D of the compound. It counts as physicochemical. The note with it: octanol/water.

The structures appear in SMILES notation. The source made the active and inactive calls. No cut-off for these calls is given here.

For the molecule `CC1(C)CCNC(=O)C(N(Cc2ccc(C(=O)NC3CC3)cc2)S(=O)(=O)c2ccc(Cl)cc2)C1` (centres undefined), in series [1], the IC50 stood at 6 nM. The results for the microsomal CLint in series [2] and in [3] were 45 µL/min/mg and 191 µL/min/mg, respectively.
For `O=C1NCCCCCC1N(Cc1ccc2c(c1)OCO2)S(=O)(=O)c1ccc(Cl)cc1` (centres undefined), the concentration for half-maximal inhibition (IC50) in series [1] worked out at 9000 nM.
Consider `O=C1NCCC1N(Cc1ccc2c(c1)OCO2)S(=O)(=O)c1ccc(Cl)cc1` (centres undefined), for which, in [1], the IC50 is greater than 20000 nM.
In the case of `NC(=O)c1ccc(CN([C@@H]2CCCCNC2=O)S(=O)(=O)c2ccc(Cl)cc2)cc1`, the IC50 in [1] came to 80 nM.
As for `O=C(NC1CC1)c1ccc(CN([C@@H]2CCC(F)(F)CNC2=O)S(=O)(=O)c2ccc(Cl)cc2)cc1`, the intrinsic clearance (microsomal CLint) in series [3] is 5.4 µL/min/mg.
Regarding `CC1(C)CCCC(N(Cc2ccc(C(=O)NC3CC3)cc2)S(=O)(=O)c2ccc(Cl)cc2)C(=O)N1` (centres undefined), the 50% inhibitory concentration (IC50) in [1] is greater than 20000 nM.
Regarding `COc1ccc(CN([C@@H]2CC(F)(F)CCNC2=O)S(=O)(=O)c2ccc(Cl)cc2)c(F)c1F`, the microsomal CLint in [2] was determined as 19 µL/min/mg; in series [3] it was 121 µL/min/mg. Also, the Kp at 2 h in [4] was less than 0.1.
For `CC1(C)CCCNC(=O)C1N(Cc1ccc(C(=O)NC2CC2)cc1)S(=O)(=O)c1ccc(Cl)cc1` (centres undefined), the concentration for half-maximal inhibition (IC50) in [1] turned out to be 390 nM.
Turning to `O=C(NC1CC1)c1ccc(CN([C@@H]2CC(F)(F)CCNC2=O)S(=O)(=O)c2ccc(Cl)cc2)cc1`, the IC50 in series [1] amounted to 4 nM. The microsomal CLint in series [2] is 1.9 µL/min/mg; in series [3], 2.2 µL/min/mg. Moreover, the outcome in series [5] and in series [6] was inactive.
As to `CC(C)C1CCNC(=O)C(N(Cc2ccc(C(=O)NC3CC3)cc2)S(=O)(=O)c2ccc(Cl)cc2)C1` (racemic), the IC50 in series [1] amounted to 40 nM. The intrinsic clearance (microsomal CLint) is 51 µL/min/mg in series [2] and 203 µL/min/mg in [3].
Regarding `COc1ccc(CN(C2CCCCNC2=O)S(=O)(=O)c2ccc(Cl)cc2)c(F)c1` (centres undefined), in series [1], the IC50 came to 150 nM.
On to `CC(C)(C)C1CCNC(=O)C(N(Cc2ccc(C(=O)NC3CC3)cc2)S(=O)(=O)c2ccc(Cl)cc2)C1` (racemic), for which, in series [1], the IC50 turned out to be 120 nM. Further, the intrinsic metabolic clearance (microsomal CLint) in series [2] is 93 µL/min/mg; in [3] it was 110 µL/min/mg.
For the molecule `CC(C)C[C@H](C(=O)NO)N(Cc1ccc2c(c1)OCO2)S(=O)(=O)c1ccc(Cl)cc1`, the concentration for half-maximal inhibition (IC50) in series [1] is 2600 nM.
On to `O=C(NC1CC1)c1ccc(CN(C2CC(C(F)(F)F)CCNC2=O)S(=O)(=O)c2ccc(Cl)cc2)cc1` (racemic), for which the IC50 in series [1] was determined as 20 nM. The microsomal CLint in series [2] amounted to 19 µL/min/mg; in series [3], 39 µL/min/mg.
Regarding `O=C1NCCCC1N(Cc1ccc2c(c1)OCO2)S(=O)(=O)c1ccc(Cl)cc1` (centres undefined), the concentration for half-maximal inhibition (IC50) in series [1] was found to be 14000 nM.
Same read-out and setting: to `O=C(O)CCc1ccc(CN([C@@H]2CCCCNC2=O)S(=O)(=O)c2ccc(Cl)cc2)cc1` belongs 140 nM; to `O=C(NC1CC1)c1ccc(CN(C2CCCCNC2=O)S(=O)(=O)c2ccc(Cl)cc2)cc1` (centres undefined), 170 nM.
Still for that read-out and setting: for `CN(C)C(=O)c1ccc(CN(C2CCCCNC2=O)S(=O)(=O)c2ccc(Cl)cc2)cc1` (centres undefined) the value was 2000 nM.
For `COc1ccc(CN([C@@H]2CC(F)(F)CCNC2=O)S(=O)(=O)c2ccc(Cl)cc2)cn1`, in series [1], the 50% inhibitory concentration (IC50) was 30 nM. The values for the microsomal CLint in series [2] and in [3] were 9 µL/min/mg and 72 µL/min/mg, respectively. For the same molecule, the outcome in series [5] was Active. Moreover, the concentration at 2 h in series [7] came to 60 ng/g. Moreover, the Kp at 2 h in series [4] is 0.06. The Papp A→B in [8] came to 28 ×10⁻⁶ cm/s. In addition, the results for the Ratio in series [9] and in series [10] were 2.2 and 1, respectively.
For the molecule `COc1ccc(CN([C@@H]2CC(F)(F)CCNC2=O)S(=O)(=O)c2ccc(Cl)cc2)c(F)c1`, in [1], the IC50 turned out to be 20 nM. In addition, the results for the microsomal CLint in series [2] and in series [3] were 13 µL/min/mg and 105 µL/min/mg, respectively.
As to `CC1(C)CCC(N(Cc2ccc(C(=O)NC3CC3)cc2)S(=O)(=O)c2ccc(Cl)cc2)C(=O)NC1` (centres undefined), the half-inhibitory concentration (IC50) in series [1] stood at 3500 nM.
Take `CC1(C)CCNC(=O)[C@H](N(Cc2ccc(C(=O)NC3CC3)cc2)S(=O)(=O)c2ccc(Cl)cc2)C1`: in series [1], the IC50 amounted to 15 nM. Moreover, the intrinsic metabolic clearance (microsomal CLint) was determined as 36 µL/min/mg in series [2] and 655 µL/min/mg in series [3].
As to `CC(C)C[C@H](C(N)=O)N(Cc1ccc2c(c1)OCO2)S(=O)(=O)c1ccc(Cl)cc1`, in series [1], the IC50 was found to be 8 nM. Also, the intrinsic clearance (microsomal CLint) in series [2] turned out to be 34 µL/min/mg; in series [3] it was 282 µL/min/mg. Besides, in series [11], the solubility was less than 1 µg/mL. This molecule showed a pH-dependent lipophilicity (logD) in [12] greater than 3.
In the case of `COc1ccc(CN(C2CCCCNC2=O)S(=O)(=O)c2ccc(Cl)cc2)cn1` (centres undefined), the half-maximal inhibitory concentration (IC50) in series [1] was determined as 900 nM.

For orientation: IC50 means the concentration that gives 50% inhibition. A word on the microsomal CLint: it is the capacity of the preparation to metabolise the compound, expressed as a volume cleared per time. A higher microsomal CLint goes with rapid turnover. One may read the solubility as the dissolved amount per volume that the medium holds. For orientation: logD means lipophilicity at a set pH, counting ionised and neutral species.
